Assay results published in publication PMC4836388 (ACS chemical biology, 2015).
Entries after “also recorded” stand apart in the source; their conditions may differ.

How the values were obtained:
[1] = test system: HIV-1BaL virions; experiment: sulfhydryl reagent treat/wash viral infection assay; type: cell-based; conditions: HOS cells
[2] = test system: HIV-1BaL pseudovirus; experiment: single-round pseudoviral infection luciferase reporter assay; type: cell-based; conditions: for inhibition of pseudotyped HIV-1BaL infection by sulfhydryl reagent: reagent not removed
[3] = test system: pseudotyped HIV-1BaL virus; experiment: virolysis assay; conditions: HIV-1BaL pseudotyped virions
[4] = test system: HIV-1BaL pseudovirus; experiment: 2G12 mechanism of action infection assay; type: cell-based; conditions: ligand added after virus bound to cells at 4 °C
Method in brief: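 HIV-1BaL.01 Env pseudovirus (pNL4-3.Luc+ R− E− backbone, made in HEK-293T, iodixanol-gradient purified) bound to prechilled HOS.T4.R5 cells (preseeded 24 h, 8000/well) 4 h at 4 °C. Cells washed twice cold, then exposed to serially diluted test antibody for 30 min steps at 4 °C and 23 °C, then 24 h at 37 °C. Medium wash; lysis at 48 h; luciferase (1 mM D-luciferin). Enfuvirtide control wells; triplicate; infection relative to virus without inhibitor.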

[5] = test system: pseudotyped HIV-1BaL virions; experiment: protein inhibition of virolysis; conditions: with 10 μM 1, 14 μM 2 or 50 μM 8 (EC80)

Molecule | virus infectivity after reagent treatment and removal [1] | inhibition of pseudotyped HIV-1BaL infection by sulfhydryl reagent [2] | other results
O[C@@H](CS)[C@@H](O)CS (racemic) [DTT, dithiothreitol] | did not cause significant dose-dependent reduction | inhibit | –
CC[C@H](C)[C@H](NC(=O)[C@@H](N)CCCNC(=N)N)C(=O)N[C@@H](CC(N)=O)C(=O)N[C@@H](CC(N)=O)C(=O)N[C@H](C(=O)N1C[C@@H](n2cc([C]34[CH]5[CH]6[CH]7[CH]3[Fe]6754389%10[CH]4[CH]3[CH]8[CH]9[CH]4%10)nn2)C[C@H]1C(=O)N[C@@H](Cc1c[nH]c2ccccc12)C(=O)N[C@@H](CO)C(=O)N[C@@H](CCC(=O)O)C(=O)N[C@@H](C)C(=O)N[C@@H](CCSC)C(=O)N[C@@H](CCSC)C(=O)NCCC(=O)N[C@@H](CCC(N)=O)C(=O)NCCC(=O)N[C@@H](CSC1CC(=O)N(CCC(=O)NCCCOCCOCCOCCCNC(=O)CCN2C(=O)CC(SC[C@H](NC(=O)CCNC(=O)[C@H](CCC(N)=O)NC(=O)CCNC(=O)[C@H](CCSC)NC(=O)[C@H](CCSC)NC(=O)[C@H](C)NC(=O)[C@H](CCC(=O)O)NC(=O)[C@H](CO)NC(=O)[C@H](Cc3c[nH]c4ccccc34)NC(=O)[C@@H]3C[C@H](n4cc([C]56[CH]7[CH]8[CH]9[CH]5[Fe]89765%10%11%12[CH]6[CH]5[CH]%10[CH]%11[CH]6%12)nn4)CN3C(=O)[C@@H](NC(=O)[C@H](CC(N)=O)NC(=O)[C@H](CC(N)=O)NC(=O)[C@@H](NC(=O)[C@@H](N)CCCNC(=N)N)[C@@H](C)CC)[C@@H](C)CC)C(N)=O)C2=O)C1=O)C(N)=O)[C@@H](C)CC (stereo partly drawn) [1a] | – | – | p24 release (in words) [3]: did not induce p24 release; inhibition of HIV-1 infection (in words) ([2]; HIV-1BaL pseudotyped virions): powerful inhibitor of HIV-1 infection, comparable to 1
NC(=O)CI [IAAm, iodoacetamide] | – | inhibit | –
O=C(O)CCP(CCC(=O)O)CCC(=O)O [TCEP, tris(2-carboxyethyl)phosphine] | did not cause significant dose-dependent reduction | inhibit | –
enfuvirtide [T20] | – | – | infection with six-helix bundle formation delayed by low temperature [4]: blocked infection
cyanovirin-N: lectin that binds high-mannose glycans in the gp120 outer domain (protein, UniProt P81180 1-101, looked up) Cyanovirin-N: LGKFSQTCYNSAIQGSVLTSTCERTNGGYNTSSIDLNSVIENVDGSLKWQPSNFIETCRNTQLAGSSELAAECKTRAQQFVSTKINLDDHIANIDGTLKYE | – | – | inhibition of PTT-induced p24 release by protein ligand [5]: did not inhibit p24 release; also recorded: no inhibition of p24 release
